“And” between values parts separate entries of the source, which are not always exact repeats. Equal values may be shown once. “Also recorded” adds a separate entry of the source.
Key:
PDE4 = settings: cited from earlier work
Safety / adverse events = assay type: in vivo, human
Outline: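 Ten patients received 21-day cycles of oral roflumilast 500 mcg daily. Prednisone 60 mg/m2 PO daily was added on days 8–14 of cycle 1 (maximum 100 mg daily) and on days 1–7 of later cycles. Incidence, severity, relationship and type of adverse events during treatment and follow-up were graded by NCI CTCAE version 4.03.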

[1] = system: relapsed/refractory B cell malignancies; experiment: Clinical response and days in trial, phase Ib trial; assay type: in vivo, human; settings: roflumilast plus prednisone
Outline: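 Cycles lasted 21 days, with oral roflumilast 500 mcg daily throughout. Prednisone 60 mg/m2 PO daily was given on days 8–14 in cycle 1 (maximum 100 mg daily) and on days 1–7 in later cycles. Response was scored by International Working Group revised criteria for each disease.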

PI3K = PI3K activity; assay type: in vivo, human
AKT = AKT phosphorylation; assay type: in vivo, human; settings: 5 of 8 patients; roflumilast single agent, day 8 vs day 0, PBMC, western blot
B cell lymphoma = settings: murine model of B cell lymphoma; cited from earlier work
[2] = roflumilast 500 mcg PO daily plus prednisone, 10 patients
[3] = individual patient (UPN, diagnosis in the row)
[4] = individual patient, PI3K/AKT non-suppressors
[5] = individual patient, PI3K/AKT suppressors

O=C(Nc1c(Cl)c[n+]([O-])cc1Cl)c1ccc(OC(F)F)c(OCC2CC2)c1 [roflumilast N-oxide]
IC50 for inhibition of PDE4 (PDE4): 0.8 ng/mL

O=C(Nc1c(Cl)cncc1Cl)c1ccc(OC(F)F)c(OCC2CC2)c1 [roflumilast]
transitory episode of suicidal ideation, patients (Safety / adverse events; UPN#10, end of first cycle, resolved upon cessation of study drug): One patient
transient ≥ grade 2 neutropenia, patients (Safety / adverse events; roflumilast 500 mcg PO daily plus prednisone, 3 of 10 patients): 30%
grade 4 events (Safety / adverse events; [2]): no grade 4 events
incidence of most common ≥Grade 2 treatment-related AEs (fatigue, anorexia, neutropenia), all causality (Safety / adverse events; [2]): ≥ 25%
tolerability of treatment (Safety / adverse events; [2]): generally well tolerated
partial response or stable disease, share of evaluable patients ([1]; 6 of nine evaluable patients): 66%
average days in trial, true PI3K/AKT suppressor profile ([1]; clinically evaluable patients): 156 days
average days in trial, without PI3K/AKT suppression ([1]; clinically evaluable patients): 91 days
days in trial, range, true PI3K/AKT suppressor profile ([1]; clinically evaluable patients): 49 to 315 days
days in trial, range, without PI3K/AKT suppression ([1]; clinically evaluable patients): 28 to 139 days
partial response or stable disease in PI3K/AKT suppressor group ([1]; four of five patients): 80%
Best response [1, 3]: Stable disease; also recorded: Withdrawn; also recorded: Progressed; also recorded: Partial response
days in trial (second figure of No of cycles/days in trial) [1, 3]: 4 / 105 days and 4 / 98 days and 1 / 29 days and 2 / 46 days and 8 / 190 days and 13 / 315 days and 2 / 49 days and 1 / 28 days and 5 / 139 days and 5 / 127 days
Best response [1, 4]: Stable disease; also recorded: Progressed
Days on trial [1, 4]: 139 days and 105 days and 29 days and 28 days
Best response [1, 5]: Stable disease; also recorded: Partial response; also recorded: Progressed
Days on trial [1, 5]: 190 days and 315 days and 49 days and 127 days and 98 days
patients with early progression (during first or second cycle) ([1]; of nine evaluable patients): 3 patients
days in trial until progression, death or withdrawn consent, range [1]: 28 to 315 days
median number of days in trial until progression, death or withdrawn consent [1]: 105 days
average days in trial, patients of Hispanic origin ([1]; p=0.08 vs non-Hispanic): 193 days
PI3K suppression in non-PI3K/AKT suppressors (PI3K; n=4, no pAKT suppression, day 8 vs day 0, PBMC): < 25%
patients with significantly suppressed PI3K activity, number of evaluated (PI3K; roflumilast 500 mcg PO daily single agent, day 8 vs day 0, PBMC): 7 of the 9
patients evaluated with significantly suppressed PI3K activity (PI3K; roflumilast as single agent, 7 days, PBMC): 77%
samples with marked suppression of pAKT (T308) levels (AKT): 62.5%
IC50 for inhibition of PDE4 (PDE4): 0.3 ng/mL
survival (B cell lymphoma): improved
tumor burden (B cell lymphoma): significantly suppressed

Source: publication PMC5316514 (Clinical cancer research : an official journal of the …, 2016)
